Measurements from ChEMBL document CHEMBL4354800, “Amphiphilic nebramine-based hybrids Rescue legacy antibiotics from intrinsic resistance in multidrug-resistant Gram-negative bacilli” (Eur J Med Chem, 2019).
Activity calls are given as the source filed them. The rule behind the calls is not given here.

Key:
Pseudomonas aeruginosa [1] = assay: Increase in tetracycline uptake in Pseudomonas aeruginosa PAO1 membrane at 25 uM measured every 1 min for 30 mins by fluorescence based assay; assay type: organism-based; conditions: Bacterial membrane
How it was run: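 P. aeruginosa PAO1 was grown to OD600 0.6, washed, and resuspended in ¼ volume of 10 mM HEPES, pH 7.2. Cells received varying compound concentrations together with fixed tetracycline. Fluorescence (ex 405 nm, em 535 nm) was recorded every 1 min for 30 min at room temperature. Experiments were done in triplicate and averages reported.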

Pseudomonas aeruginosa [2] = assay: Antimicrobial activity against XDR Pseudomonas aeruginosa PA264 infected in Galleria mellonella larvae assessed as survival rate at 25 mg/kg administered 2 hrs post-inoculation measured after 24 hrs relative to control; assay type: functional, organism-based
[3] = Toxicity in Galleria mellonella larvae assessed as tolerability by measuring larvae deaths at 75 mg/kg incubated for 96 hrs relative to control; assay type: organism-based; conditions: in vivo
[4] = Toxicity in Galleria mellonella larvae assessed as tolerability by measuring larvae deaths at 100 mg/kg incubated for 96 hrs relative to control; assay type: organism-based; conditions: in vivo
Pseudomonas aeruginosa [5] = assay: Disruption of proton gradient in Pseudomonas aeruginosa PAO1 membrane assessed as inhibition of tetracycline uptake at 25 uM measured every 1 min for 30 mins by fluorescence based assay; assay type: organism-based; conditions: Bacterial membrane

COLISTIN [listing 1 of 2 here]
Activity (Pseudomonas aeruginosa [1]): Active
Survival (Pseudomonas aeruginosa [2]): 0%

COLISTIN [listing 2 of 2 here]
Activity [3]: 70%
Activity [4]: 90%

N#CC(C#N)=NNc1cccc(Cl)c1
inhibition (Pseudomonas aeruginosa [5]): Active
